Compound activity as filed in PubChem.
Sampled rows, rich in hits. Any-hit rate of the full collection: about 2.1%.
CCR6 antag: CCR6 receptor antagonists, primary screen, cell-based, CHO-K1, luminescence, beta-arrestin, uHTS. 340,000 compounds, 0.49% hits. CHO-K1 CCR6 PathHunter beta-arrestin, CCL20-stimulated. C-C chemokine receptor type 6 (Homo sapiens), P51684. AID 493098, 2011. inhibition, % at 20 µM;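 active means compounds whose inhibition of the agonist-driven luminescence signal at 20 µM reaches about 50%, limit read from the data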;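 further: cells stimulated with CCL20 at 14 nM final; plate controls were DMSO with CCL20 for no effect and DMSO without agonist for full effect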
APJ antagonist: antagonists of human apelin receptor APJ, primary screen, CHO-K1 cells, beta-arrestin complementation, luminescence. 330,000 compounds, 0.32% hits. P35414. inhibition, % at 20 µM;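 active means inhibition above about 40% at 20 µM, limit read from the data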;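 further: cells challenged with 10 nM apelin-13 agonist together with compound; plate controls were apelin-13 plus DMSO wells for no effect and DMSO wells lacking apelin-13 for full effect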
Target sequence (P35414 whole entry, looked up): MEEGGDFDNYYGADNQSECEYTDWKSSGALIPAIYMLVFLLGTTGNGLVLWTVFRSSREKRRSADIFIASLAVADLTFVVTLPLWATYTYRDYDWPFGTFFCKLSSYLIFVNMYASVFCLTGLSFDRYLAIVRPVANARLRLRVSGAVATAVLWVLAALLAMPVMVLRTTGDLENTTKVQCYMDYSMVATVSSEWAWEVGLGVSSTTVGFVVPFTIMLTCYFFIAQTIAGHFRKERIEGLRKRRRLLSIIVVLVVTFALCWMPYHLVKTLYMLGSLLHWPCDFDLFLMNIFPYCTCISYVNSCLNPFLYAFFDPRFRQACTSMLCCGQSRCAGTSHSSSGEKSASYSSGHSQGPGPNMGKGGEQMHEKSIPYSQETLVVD
EBI2 antag: EBI2 receptor antagonists, beta-arrestin recruitment, primary screen, cell-based, luminescence, 7a,25-OHC stimulation, uHTS; G-protein coupled receptor 183 (Homo sapiens), P32249; 7a,25-OHC stimulated; inhibition, % at 5 µM; 360,000 compounds, 0.81% hits; in the data active means inhibition above about 38%;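 further: enzyme fragment complementation signal reports receptor beta-arrestin coupling in cells; 0% = agonist plus DMSO wells and 100% = wells without agonist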
APJ ag: agonists of human apelin receptor APJ, primary screen, CHO-K1 cells, PathHunter beta-arrestin, luminescence | P35414 | 0% DMSO wells, 100% apelin | activation, % at 20 µM | 330,000 compounds, 0.11% hits | AID 2520, 2010;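 active means activation more than six SD over the plate average, tested at 20 µM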;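 further: 0% = DMSO alone and 100% = apelin-13 at 10 nM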
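Test system – PathHunter CHO-K1 APJ (AGTRL-1) beta-arrestin reporter cells · Input – 1000 cells/well · Compound – single test compound dose, 20 µM final, 1% DMSO · Times – compound stimulation 90 min at 25 °C, detection 60 min · Technique – beta-gal luminescence · Read-out basis – APJ–arrestin association signal · Control set – negative DMSO alone, positive Apelin-13 at 10 nM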
CXCR6 inh: CXCR6 receptor inhibitors, primary screen, cell-based, beta-arrestin, luminescence, CHO-K1 PathHunter, 1536-well; C-X-C chemokine receptor type 6 (Homo sapiens), O00574; inhibition, % at 20 µM; 360,000 compounds, 0.36% hits; in the data active means inhibition above about 34%, passing the limit was not always enough;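 further: antagonist mode with CXCL16 agonist at 10 nM final; 0% = 10 nM CXCL16 with DMSO and 100% = unstimulated wells without agonist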
m5-HT2A agonist: mouse Htr2a agonists via beta-arrestin recruitment, primary screen, cell-based, luminescence. AID 624169, 2012. activation, % at 7.6 µM. CHO-K1 mHTR2A beta-arrestin complementation; percent of 30 µM serotonin response. 5-hydroxytryptamine receptor 2A (Mus musculus), P35363. 360,000 compounds, 0.66% hits;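 active means activation above a run cutoff, the mean activation of all tested compounds plus 3 SD, cut at about 14% in these data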;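 further: 0% = plate median of compound wells and 100% = 30 µM serotonin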
EBI2 antag conf: EBI2 antagonist hit retest, beta-arrestin, confirmation, cell-based, single concentration, luminescence, 7a,25-OHC stimulation. shares compounds with EBI2 antag. 7a,25-OHC antagonism. inhibition, % at 5 µM. 2,400 compounds, 29% hits. AID 651997, 2013;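 active means inhibition of at least 50%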
EBI2 ag: EBI2 agonist activity of antagonist hits, confirmation, counter-screen for EBI2 antagonist project, cell-based, single concentration, agonist mode, luminescence; AID 652000, 2013; 2,400 tested, under 10 active; shares compounds with EBI2 antag; activation, % at 5 µM; EBI2-expressing cells, 60 min; 0% vehicle, 100% 7α,25-dihydroxycholesterol control;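 active means activation of at least 50%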
bGal counter: E. coli beta-galactosidase enzyme inhibition, confirmation, counter-screen for EBI2 antagonist project, biochemical, luminescence, single concentration | purified beta-galactosidase, luminescent Galacton Star, 15 min | inhibition, % at 5 µM | AID 652176, 2013 | shares compounds with EBI2 antag | 2,400 compounds, 1% hits;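 active means replicate-average signal at least 3 plate SD below neutral wells, shown as high inhibition, flagging enzyme-inhibiting false positives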;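 further: 0% = DMSO wells with enzyme and 100% = wells lacking enzyme; higher means stronger loss of beta-gal luminescence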
The depositor's hits bear a star.

Screening CC(C)(C)OC(=O)N1CCC(CC2CC(c3cccc(Br)c3)=NO2)(C(=O)O)CC1 (configuration not stated) returned CCR6 antag -8, APJ antagonist -4, EBI2 antag -1, APJ ag 4, CXCR6 inh 2 and m5-HT2A agonist -4.
For CCCC1NC(=O)c2cc3ccccc3cc2-n2c1nc1cc(Cl)ccc1c2=O (configuration not stated) the results were EBI2 antag 53*, CXCR6 inh 5, m5-HT2A agonist -1, EBI2 antag conf 51*, EBI2 ag 0 and bGal counter 6.
For COc1cc(C(=O)COC(=O)c2ccncc2)cc(OC)c1OC the results were CCR6 antag -1, APJ antagonist -9, EBI2 antag 5, APJ ag -1, CXCR6 inh 11 and m5-HT2A agonist 1.
Screening Nc1c(C(=O)Nc2ccccc2)c2nc3ccccc3nc2n1-c1ccc(O)cc1 returned CCR6 antag -8, APJ antagonist -19, EBI2 antag 31, APJ ag -3, CXCR6 inh 9 and m5-HT2A agonist -2.
For CCOC(=O)Nc1ccc2c(CN3CCN(S(=O)(=O)c4ccc(C(C)C)cc4)CC3)cc(=O)oc2c1 the results were CCR6 antag 8, APJ antagonist 7, EBI2 antag 55*, APJ ag -1, CXCR6 inh 3, m5-HT2A agonist 6, EBI2 antag conf 10, EBI2 ag -1 and bGal counter -12.
Screening COc1ccc(CCNC(=O)C23CN(Cc4ccccc4)CC2C(c2ccc([N+](=O)[O-])cc2)=NO3)cc1 (configuration not stated) returned CCR6 antag 3, APJ antagonist -7, EBI2 antag 61*, APJ ag 0, CXCR6 inh 3, m5-HT2A agonist -4, EBI2 antag conf 30, EBI2 ag -2 and bGal counter -12.
`COc1ccc(OC)c2sc(N3CCN(C(=O)c4ccc5ncsc5c4)CC3)nc12` gave CCR6 antag -7, APJ antagonist -7, EBI2 antag 54*, APJ ag 0, CXCR6 inh -19, m5-HT2A agonist 0, EBI2 antag conf 17, EBI2 ag -1 and bGal counter -7.
`O=C(c1cc2c(ccc3ccccc32)o1)N1CCN(c2ncc(C(F)(F)F)cc2Cl)CC1` gave CCR6 antag -2, APJ antagonist 17, EBI2 antag 91*, APJ ag 5, CXCR6 inh -3, m5-HT2A agonist 9, EBI2 antag conf 79*, EBI2 ag 0 and bGal counter 4.
`CN(C1CCCCC1)S(=O)(=O)c1ccc(=S)[nH]c1` gave CCR6 antag -11, APJ antagonist -13, EBI2 antag 8, APJ ag 0, CXCR6 inh 1 and m5-HT2A agonist 8.
Screening O=C(c1ccc2ccccc2c1)N1CCN(c2ccccc2)CC1 returned CCR6 antag 10, APJ antagonist 15, EBI2 antag 83*, APJ ag -3, CXCR6 inh 2, m5-HT2A agonist -5, EBI2 antag conf 68*, EBI2 ag 0 and bGal counter -10.
For CC(C)(C)c1ccc(C(=O)N2CCC2(C)C(=O)NCC(F)(F)F)cc1 (configuration not stated) the results were EBI2 antag -4, CXCR6 inh 2 and m5-HT2A agonist 1.
`O=C(CSc1nnc2c(n1)[nH]c1ccc(F)cc12)Nc1ccccc1F` gave CCR6 antag 8, APJ antagonist 15, EBI2 antag -17, APJ ag -3, CXCR6 inh 3 and m5-HT2A agonist 6.
For Cc1ccc(NCCNc2ccc(C)cc2)cc1 the results were CCR6 antag -3, APJ antagonist 10, EBI2 antag 47*, APJ ag 3, CXCR6 inh 2, m5-HT2A agonist -2, EBI2 antag conf 58*, EBI2 ag 3 and bGal counter 0.
`CSc1ccc(CN(C)C(=O)c2cc3ccccc3o2)cc1` gave CCR6 antag 9, APJ antagonist 19, EBI2 antag 50*, APJ ag -3, CXCR6 inh 4, m5-HT2A agonist -1, EBI2 antag conf 12, EBI2 ag 0 and bGal counter -11.
COc1ccc(C(c2nnnn2C2CCCCC2)N2CCN(C/C=C/c3ccccc3)CC2)cc1 (configuration not stated) was read as EBI2 antag 60*, CXCR6 inh 17, m5-HT2A agonist -3, EBI2 antag conf 44, EBI2 ag 0 and bGal counter 5.
COc1cc2ccccc2cc1C(=O)NC1CCC(C)CC1 (configuration not stated) was read as CCR6 antag 18, APJ antagonist -1, EBI2 antag 65*, APJ ag -4, CXCR6 inh 11, m5-HT2A agonist 8, EBI2 antag conf 48, EBI2 ag 0 and bGal counter 4.
`CCOC(=O)C1(Cc2ccc(OC)cc2)CCN(C(=O)c2cc(C)nn2C)CC1` gave CCR6 antag 5, APJ antagonist -6, EBI2 antag -1, APJ ag 0, CXCR6 inh -1 and m5-HT2A agonist -2.
COc1ccccc1CC(=O)Nc1cc(C)on1 was read as EBI2 antag -2, CXCR6 inh 6 and m5-HT2A agonist -5.
O=C(NC1CCCC1)C1CCC(CNS(=O)(=O)c2cccs2)CC1 (configuration not stated) was read as CCR6 antag -11, APJ antagonist 0, EBI2 antag -18, APJ ag 1, CXCR6 inh -8 and m5-HT2A agonist -5.
`CCCc1cc(C(=O)N2CCN(c3ccccc3C)CC2)cs1` gave CCR6 antag 11, APJ antagonist -8, EBI2 antag 63*, APJ ag -7, CXCR6 inh 25, m5-HT2A agonist -4, EBI2 antag conf 44, EBI2 ag 0 and bGal counter 4.
